Compound activity as filed in PubChem.
Rows were chosen to be rich in hits. Some 1.9% of all compounds tested hit in one or more screens of this group.
Rin1 Abl inh: blocks binding of human Rin1 to Abl. P00519+Q13671. TR-FRET Rin1/Abl binding, biochemical. inhibition, % at 7.35 µM. actives 0.4% (n = 360,000). AID 588664; in the data active = inhibition above about 5%, passing the limit was not always enough
LEDGF integ inh: blocks HIV-1 LEDGF/p75-dependent DNA integration | AID 743269 | TR-FRET IN-LEDGF/p75 DNA integration, Eu/Cy5 | actives 0.64% (n = 370,000) | inhibition, % at 3.7 µM;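 active = inhibition above the screen-wide mean plus 3 SD, cut at about 13% in these data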;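 also: signal is the Cy5 over europium emission ratio at 671 and 618 nm; 0% = plate median of compound wells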
TDP2 absorb: TDP2 (human) inhibition, absorbance primary screen; recombinant TDP2, T5PNP hydrolysis, p-nitrophenol absorbance 415 nm; inhibition, % at 12.8 µM; actives 0.34% (n = 370,000); AID 720702;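 active = inhibition above the mean of all tested compounds plus 3 SD, set per campaign, cut at about 25% in these data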;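 also: 0% = DMSO with enzyme and 100% = buffer with substrate but no TDP2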
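test system = human TDP2 enzyme | input = TDP2 enzyme at 120 nM final | medium = 50 mM Tris-HCl pH 7.5 with Mg2+, KCl, DTT, BSA | also added = T5PNP substrate, 5 mM | times = 2 h at 37 °C | technique = epi absorbance | benchmarks = high control without enzyme, low control DMSO plus TDP2 | replication = each compound tested once, singlicate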
UHRF1 binding: human UHRF1 methylated DNA binding inhibitors; Q96T88; UHRF1 binding to methylated oligo, TR-FRET; inhibition, % at 4.4 µM; actives 0.75% (n = 370,000); AID 687016; in the data active = inhibition above about 21%;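 also: UHRF1 SRA domain binding a hemimethylated CpG hairpin DNA probe; 0% = median of test compound wells and 100% = reference inhibitor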
MBD2 DNA inh: blocks human MBD2 binding to methylated DNA; Q9UBB5; TR-FRET, MBD2 binding to methylated oligonucleotide; inhibition, % at 4.4 µM; actives 0.31% (n = 370,000); AID 686964; in the data active = inhibition above about 13%
An asterisk follows results filed as active; x = no result shown.

SMILES	Rin1 Abl inh	LEDGF integ inh	TDP2 absorb	UHRF1 binding	MBD2 DNA inh
COC(=O)[C@]12C[C@H](CC(=O)N3CCCCC3)C(=O)N(Cc3cccc4ccccc34)C1=C[C@H](C(C)C)O[C@@H]2C1CC1	x	2.3	2.7	0.0	-1.2
CCOc1cc(C(=O)NC(C)CC)cc(OCC)c1OCC (configuration not stated)	-2.6	-0.1	-3.5	26.9*	2.6
c1nc(NCC2CCCC2)c2cc(-c3ccc4c(c3)OCO4)ccc2n1	x	3.6	3.5	1.5	2.6
COc1cccc(/C=C/C(=O)OCC(=O)NCCC2=CCCCC2)c1	0.1	2.9	5.5	36.6*	0.8
O=C(NCCc1ccccc1)OCc1cn(Cc2c(F)cccc2F)nn1	x	-2.6	6.6	1.7	-1.1
Cc1ccc(OCC(=O)Nc2ccc(S(=O)(=O)N3CCN(C)CC3)cc2)cc1	-2.0	-1.4	4.7	45.6*	3.0
O=C(O)CCCc1nc(-c2ccc(Cl)cc2)no1	-3.2	-4.3	-8.6	2.2	0.6
COC(=O)c1ccc2nc(-c3ccc(F)cc3)c(Cc3ccsc3)n2c1	3.5	4.2	-6.6	23.8*	6.1
COc1ccc2[nH]c3c(C)c4ccncc4c(C)c3c2c1	-21.7	4.1	12.5	35.6*	32.6*
O=C(CSc1nc(-c2ccccc2)c(-c2ccccc2)o1)N1CCOCC1	-1.4	-1.6	0.3	92.3*	-0.3
COc1ccc(-c2nc3c(Cl)cc(C(F)(F)F)cn3c2Cc2cccc(F)c2)cc1OC	-1.4	-1.1	1.3	24.8*	2.8
COC1=C(Br)C(=O)c2ncccc2C1=O	-0.2	14.9*	94.2*	10.5	-9.7
COc1ccc2nc(N3C(=O)C(O)=C(C(=O)c4ccco4)C3c3ccccc3OC)sc2c1 (configuration not stated)	3.0	-3.4	-0.5	-2.4	0.4
c1ccc2c(c1)ccn1c(Cc3ccsc3)c(C3CCCCC3)nc21	x	2.5	4.3	21.4*	5.8
C[C@H]1COc2cc(Br)ccc2S(=O)(=O)N1Cc1cn(Cc2ccc(F)cc2)nn1	x	-3.2	2.4	-0.2	2.6
O=C(/C=C/c1ccccc1)Oc1ccc(C(=S)N2CCOCC2)cc1	4.1	1.6	-5.5	28.3*	11.6
Cc1ccccc1C(=O)N[C@H](C(=O)N1CCC[C@H]1C(=O)NCCc1ccccc1Cl)C(C)C	x	1.5	7.3	-2.9	2.1
CCCC(=O)c1ccc(OCc2cn(CC(=O)c3ccc(O)cc3)nn2)cc1	-3.0	4.4	6.0	23.1*	4.8
CCC(C)CNC(=O)CSc1nnc(-c2cccnc2)n1C1CCCCC1 (configuration not stated)	x	-1.8	9.8	0.2	-3.1
O=C(NCCCNc1ccc(C(F)(F)F)cc1[N+](=O)[O-])c1ccc(Cl)cc1	0.3	4.3	-5.2	52.5*	0.2
CCc1nnc(NC(=O)CN2CCN(Cc3ccccc3C)CC2)s1	-1.2	4.5	6.3	-0.7	2.7
COCCCN(C(=O)c1cc(-c2ccco2)nc2ccccc12)c1c(N)n(Cc2ccccc2)c(=O)[nH]c1=O	4.0	35.5*	-7.2	23.1*	12.2
Cc1ccccc1CC(=O)NCC1CCCCC1	-1.2	5.8	-4.2	39.9*	1.7
O=C(OCC(=O)N1CCc2ccccc21)c1ccc([N+](=O)[O-])o1	-1.0	15.6*	-14.8	4.7	2.6
Cc1ccc(/C=C/S(=O)(=O)NCC(=O)OCC(=O)Nc2ccc(C(N)=O)cc2)cc1	3.8	-0.9	0.3	22.9*	4.4
SMILES	Rin1 Abl inh	LEDGF integ inh	TDP2 absorb	UHRF1 binding	MBD2 DNA inh
CCCCCCN1CCS(=O)(=O)N(Cc2ccc(OC)cc2)C(C(=O)OC)C1 (configuration not stated)	x	1.8	-4.8	0.8	4.5
CC(C)CCN(C)C1CCN(C(=O)Nc2ccc(Cl)cc2)CC1	x	0.4	6.1	-0.1	0.2
COc1ccc(-c2csc3ncnc(N4CCN(S(=O)(=O)c5cccc(Br)c5)CC4)c23)cc1	3.3	3.1	5.1	-3.2	-2.5
O=C(O)Cn1nnnc1SCC(=O)Nc1ccccc1F	-2.5	1.8	6.7	25.7*	9.4
O=C(Cn1cnc2c(NCc3ccccc3)ncnc21)NCc1ccccn1	-0.2	3.5	-0.8	-2.5	-0.8
O=S1(=O)CC2c3ccccc3CCN2CN1Cc1ccccc1 (configuration not stated)	x	2.9	2.7	-0.2	-4.3
CCCNS(=O)(=O)c1ccc(OCC(=O)Nc2ccc3c(c2)OCCO3)cc1	-1.0	-2.0	5.2	24.3*	5.0
CCS(=O)(=O)NCC(c1cccnc1)N1CCN(c2ccc(OC)cc2)CC1 (configuration not stated)	0.7	0.6	-4.8	21.9*	2.8
COc1ccccc1C(=O)NC1CCCCN(Cc2ccc(C)cc2)C1=O (configuration not stated)	x	1.7	6.0	-0.3	3.4
Cc1ccc(Sc2ccc(/C=C3/C(=O)NN(c4ccccc4)C3=O)o2)cc1	-0.1	5.5	-19.8	8.9	0.5
NC(=O)C[n+]1cccc(CNC(=O)c2ccc(OC(F)F)cc2)c1	0.3	-5.3	-4.4	77.3*	4.5
O=C(Cn1cc(COc2c(Br)cc(F)cc2Br)nn1)c1ccc(O)cc1	0.8	2.7	-7.5	21.3*	13.0
CC(C)(CN1CCN(Cc2ccccc2)CC1)NS(=O)(=O)c1ccccc1	0.1	1.4	-20.1	22.3*	3.9
Cc1ncc(CO)c(/C=N/NC(=O)c2cc(Br)ccc2O)c1O	0.2	-7.7	-1.0	24.3*	0.3
COC(=O)[C@]12C[C@H](CC(=O)N3CCN(C(=O)C4CC4)CC3)C(=O)N(CCc3ccc(OC)c(OC)c3)C1=C[C@H](C(C)C)O[C@@H]2C1CC1	x	-1.8	-3.9	0.9	-3.2
Cc1cccc(C)c1NC(=O)C1(C)CCC(=O)N1c1cc(C(C)(C)C)nn1C (configuration not stated)	5.2	4.4	-3.9	22.2*	11.2
COc1ccc(C2C(C#N)=C(N)OC3=C2C(=O)CC(C)(C)C3)cc1 (configuration not stated)	-3.1	2.5	3.5	-0.3	3.5
Cn1cccc1C(=O)N1CCN(S(=O)(=O)c2cccs2)CC1	x	1.8	9.3	2.1	3.1
NNC(=O)C1CC1(c1ccccc1)c1ccccc1 (configuration not stated)	-1.0	-2.8	3.5	23.0*	4.8
COC(=O)CN(Cc1cn(Cc2ccccc2)nn1)S(=O)(=O)c1ccccc1Br	x	2.1	1.9	0.4	2.4
O=c1cc(N2CCN(c3ccnc4cc(Cl)ccc34)CC2)[nH]c(=O)n1C1CCCCC1	x	3.6	0.0	-1.2	3.3
